The target in series [1] is D(2) dopamine receptor (Rattus norvegicus, UniProt P61169). Briefly: Displacement of [3H]-raclopride from dopamine D2 receptor in rat striatal membranes after 1 hr by liquid scintillation counting analysis. The series is classed as cell membranes, Membrane. The procedure, abridged:
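200 µg protein incubated 1 h at 25 °C with 0.5 nM [3H]raclopride. Nonspecific binding defined with 50 µM apomorphine. GF/B filtration, scintillation counting. Mean ± SEM of 3-5 experiments.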
In general terms: In a radioligand displacement assay an active substance lowers the binding of a labelled ligand.

In series [2] the target is D(1A) dopamine receptor (Rattus norvegicus, UniProt P18901). Briefly: Displacement of [3H]-SCH 23390 from dopamine D1 receptor in rat striatal membranes after 1 hr by liquid scintillation counting analysis. The format is cell membranes, Membrane. The method, boiled down: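 Striatal membranes washed twice by centrifugation at 20000g in Tris-HCl (50 mM, pH 7.4), then resuspended in Tris with 5 mM MgSO4, 0.5 mM EDTA and 0.02% ascorbate. 100 µg protein incubated 1 h at 25 °C with 0.25 nM [3H]SCH 23390. Nonspecific binding defined with 30 µM SK&F 38393. Filtered on GF/B, scintillation counted. Mean ± SEM of 3-5 experiments.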

The species named for series [3] is Rattus norvegicus. Briefly: Selectivity ratio of Ki for dopamine D1 receptor in rat striatal membranes to Ki for dopamine D2 receptor in rat striatal membranes. The format is cell membranes. To be noted: Membrane. The procedure, abridged: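 Ratio Ki(D1)/Ki(D2) from striatal membrane displacement assays: [3H]SCH 23390 at 0.25 nM (D1) and [3H]raclopride at 0.5 nM (D2), each incubated 1 h at 25 °C, with filtration and scintillation counting. Ki data are from 3-5 experiments.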

Series [4] in a line: Cytotoxicity against human neutrophil assessed as cell viability at 3 uM after 24 hrs by MTT assay. The format is cell-based. The procedure, abridged: (§1)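 Human peripheral blood neutrophils isolated from healthy-donor buffy coats by Ficoll-Hypaque, plated at 2 x 10^5 cells/mL in RPMI. Concentrations chosen from D2 Ki. Incubated 24 h at 37 °C, 5% CO2. MTT (1 mg/mL solution) added for 60 min, formazan dissolved in DMSO, absorbance read at 570/630 nm. Mean ± SEM, n=3.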
For orientation: Tetrazolium dyes change colour on reduction, which living cells bring about.

Series [5] can be described thus: Cytotoxicity against human neutrophil assessed as cell viability at 10 uM after 24 hrs by MTT assay. The series is classed as cell-based. The method, boiled down: as §1
Series [6] in a line: Induction of apoptosis in human neutrophil at 0.1 uM after 24 hrs by annexin V-FITC/propidium iodide staining-based flow cytometric analysis. The series is classed as cell-based. The procedure, abridged: (§2)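 Freshly isolated human blood neutrophils (Ficoll-Hypaque, healthy-donor buffy coats) at 2 x 10^6 cells/mL in supplemented RPMI. Cultured 24 h at 37 °C, 5% CO2, with or without compound. Annexin V-FITC/PI flow cytometry on 1 x 10^4 cells. Early apoptotic = annexin V+/PI−, late apoptotic/necrotic = V+/PI+, viable = V−/PI−. Mean ± SEM, n=3.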

The nature of series [7]: Cytotoxicity against human neutrophil assessed as cell survival at 0.1 uM after 24 hrs by annexin V-FITC/propidium iodide staining-based flow cytometric analysis. The method, boiled down: as §2
A short description of series [8]: Cytotoxicity against human neutrophil assessed as cell viability at 0.1 uM after 24 hrs by MTT assay. The series is classed as cell-based. The procedure, abridged: as §1
Series [9] can be described thus: Cytotoxicity against human neutrophil assessed as cell viability at 100 uM after 24 hrs by MTT assay. The series is classed as cell-based. The procedure, abridged: as §1
Series [10] in a line: Cytotoxicity against human neutrophil assessed as cell viability at 0.3 uM after 24 hrs by MTT assay. The format is cell-based. The procedure, abridged: as §1

This note sets out measurements from ChEMBL document CHEMBL2424523, “2,3,9- and 2,3,11-trisubstituted tetrahydroprotoberberines as D2 dopaminergic ligands” (Eur J Med Chem, 2013).

D(2) dopamine receptor, sequence (P61169 whole entry): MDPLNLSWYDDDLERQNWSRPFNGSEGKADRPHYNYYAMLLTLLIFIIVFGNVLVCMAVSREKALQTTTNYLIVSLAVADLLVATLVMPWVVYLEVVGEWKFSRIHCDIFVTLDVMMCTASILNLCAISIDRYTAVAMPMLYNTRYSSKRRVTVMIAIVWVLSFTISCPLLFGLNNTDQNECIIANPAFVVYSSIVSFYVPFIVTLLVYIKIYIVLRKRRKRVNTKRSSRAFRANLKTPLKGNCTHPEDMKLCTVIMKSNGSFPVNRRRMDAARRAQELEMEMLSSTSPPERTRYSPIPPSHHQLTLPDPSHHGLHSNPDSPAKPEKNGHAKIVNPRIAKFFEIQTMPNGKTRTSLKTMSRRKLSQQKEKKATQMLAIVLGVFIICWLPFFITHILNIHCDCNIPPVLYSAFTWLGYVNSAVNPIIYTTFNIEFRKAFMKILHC
D(1A) dopamine receptor, sequence (P18901 whole entry): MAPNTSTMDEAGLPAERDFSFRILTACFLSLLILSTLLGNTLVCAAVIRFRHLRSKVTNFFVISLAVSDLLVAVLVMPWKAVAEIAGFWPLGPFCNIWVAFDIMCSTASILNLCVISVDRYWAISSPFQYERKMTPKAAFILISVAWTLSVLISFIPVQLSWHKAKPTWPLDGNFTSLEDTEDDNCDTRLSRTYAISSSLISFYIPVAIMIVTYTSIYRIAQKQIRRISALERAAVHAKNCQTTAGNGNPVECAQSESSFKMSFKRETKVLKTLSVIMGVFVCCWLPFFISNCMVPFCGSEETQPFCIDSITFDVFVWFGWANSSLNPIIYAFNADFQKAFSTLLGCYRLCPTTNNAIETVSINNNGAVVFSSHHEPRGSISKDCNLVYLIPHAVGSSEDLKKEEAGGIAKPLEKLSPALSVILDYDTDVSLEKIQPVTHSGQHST

`COc1cc2c(cc1OC)C1Cc3cccc(OC)c3CN1CC2` (configuration not stated): the Ki was 393 nM in series [1] (read-out: Ki), 363 nM in series [1] (read-out: pKi (converted)), 3930 nM in series [2] (read-out: Ki) and 3630 nM in series [2] (read-out: pKi (converted)). In addition, the Ratio Ki in series [3] came out at 10. Besides, the Activity result in series [4] is listed as “Non-toxic”.
Regarding `COc1ccc2c(c1)CC1c3cc(OC)c(OC)cc3CCN1C2` (configuration not stated), the Ki in [1] (read-out: Ki) is 8540 nM; in series [1] (read-out: pKi (converted)) it was 5130 nM; in series [2] (read-out: Ki) it was 4310 nM; in series [2] (read-out: pKi (converted)), 4170 nM. In [5], the Activity entry is listed as “Non-toxic”. Moreover, the Ratio Ki in series [3] was 0.5.
For `COc1ccc2c(c1)CC1c3cc4c(cc3CCN1C2)OCO4` (configuration not stated), the Ki in series [1] (read-out: Ki) was 1330 nM; in series [1] (read-out: pKi (converted)), 1150 nM; in series [2] (read-out: Ki), 2370 nM; in series [2] (read-out: pKi (converted)) it was 1700 nM. The Ratio Ki in series [3] was 1.8. Also, the Activity result in series [4] is reported as “Non-toxic”.
Take `COc1ccc2c(c1)CC1c3cc(O)c(O)cc3CCN1C2` (configuration not stated): the Ki was 78 nM in series [1] (read-out: Ki), 74.1 nM in series [1] (read-out: pKi (converted)), 1110 nM in [2] (read-out: Ki) and 955 nM in series [2] (read-out: pKi (converted)). Moreover, the Activity entry in series [6], in [7] and in [8] was “Non-toxic” each time. Also, the Ratio Ki in [3] worked out at 14.2.
As for `Oc1cc2c(cc1O)C1Cc3cccc(O)c3CN1CC2` (configuration not stated), the Ki in [1] (read-out: Ki) is 93 nM; in [1] (read-out: pKi (converted)), 85.1 nM; in series [2] (read-out: Ki) it was 3780 nM; in series [2] (read-out: pKi (converted)) it was 3470 nM. In addition, the Activity result in series [6], in series [7] and in series [8] was “Non-toxic” each time.
`COc1ccc2c(c1)CC1c3cc(OCc4ccccc4)c(OCc4ccccc4)cc3CCN1C2` (configuration not stated): the Ki was 40900 nM in series [1] (read-out: Ki), 41700 nM in [1] (read-out: pKi (converted)) and 40600 nM in [2] (read-out: Ki). For the same compound, the Activity entry in series [9] was “Non-toxic”. In [3], the Ratio Ki turned out to be 1.
As to `Oc1ccc2c(c1)CC1c3cc(O)c(Cl)cc3CCN1C2` (configuration not stated), the Activity result in series [10] is “Non-toxic”. Further, the figures for the Ki in [1] (read-out: Ki) and in [2] (read-out: Ki) were 188 nM and 107 nM, respectively. Besides, the Ratio Ki in [3] was 0.6.
As to `Oc1ccc2c(c1)CC1c3cc4c(cc3CCN1C2)OCO4` (configuration not stated), the Ki in series [1] (read-out: Ki) is 7510 nM; in [1] (read-out: pKi (converted)) it was 6920 nM; in series [2] (read-out: Ki), 33000 nM; in series [2] (read-out: pKi (converted)), 32400 nM. For the same compound, in series [5], the Activity result was “Non-toxic”. Besides, the Ratio Ki in series [3] came out at 4.4.
On to `COc1ccc2c(c1)CC1c3cc(OC)c(Cl)cc3CCN1C2` (configuration not stated), for which the Ki in series [1] (read-out: Ki) was 2050 nM; in series [2] (read-out: Ki), 1810 nM; in series [2] (read-out: pKi (converted)), 1740 nM. The Ratio Ki in series [3] was found to be 0.9. In addition, the Activity entry in series [4] is given as “Non-toxic”.
Regarding `Oc1ccc2c(c1)CC1c3cc(O)c(O)cc3CCN1C2` (configuration not stated), the Ki was 396 nM in series [1] (read-out: Ki), 389 nM in [1] (read-out: pKi (converted)), 2960 nM in [2] (read-out: Ki) and 2630 nM in series [2] (read-out: pKi (converted)). The Ratio Ki in series [3] is 7.5. Moreover, in [4], the Activity result is listed as “Non-toxic”.
As to `Oc1cccc2c1CN1CCc3cc4c(cc3C1C2)OCO4` (configuration not stated), the Ki is 35 nM in series [1] (read-out: Ki), 28.2 nM in series [1] (read-out: pKi (converted)), 344 nM in series [2] (read-out: Ki) and 339 nM in [2] (read-out: pKi (converted)). Moreover, the Activity entry in [6], in [7] and in [8] was “Non-toxic” throughout. Further, the Ratio Ki in series [3] is 10.
